# TAAR1 ag: human TAAR1 agonists, primary screen, Fluo-8 calcium fluorescence, CHO RD-HGA16 cells; Trace amine-associated receptor 1 (Homo sapiens), Q96RJ0; vehicle wells 0%, saturating PEA agonist 100%; activation, % at 3 µM; actives 0.99% (n = 360,000);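 active = activation above the mean activation of all test compounds in the run plus 3 SD, cut at about 38% in these data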
# Target sequence (Q96RJ0 whole entry, looked up): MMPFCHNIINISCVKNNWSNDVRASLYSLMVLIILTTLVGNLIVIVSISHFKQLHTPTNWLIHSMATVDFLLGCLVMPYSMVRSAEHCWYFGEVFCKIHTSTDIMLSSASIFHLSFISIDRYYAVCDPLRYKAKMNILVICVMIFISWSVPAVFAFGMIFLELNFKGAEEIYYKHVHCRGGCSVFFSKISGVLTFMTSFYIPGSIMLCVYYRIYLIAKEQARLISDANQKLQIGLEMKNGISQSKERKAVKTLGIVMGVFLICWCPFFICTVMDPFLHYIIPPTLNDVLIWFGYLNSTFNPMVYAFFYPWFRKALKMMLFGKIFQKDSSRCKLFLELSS
#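 System: CHO-derived RD-HGA16 cells with stable Gα16 and human TAAR1 / Times: 17-24 h plating, Fluo-8 75 min 37 °C, 30 min RT / Technique: calcium-sensitive Fluo-8 signal, excitation 470-495, emission 515-575 nm / Measure: % activation relative to PEA EC100 response / Benchmarks: DMSO and PEA EC100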
# MPTP block: mitochondrial permeability transition pore inhibitors, primary screen, biochemical, isolated mouse mitochondria, absorbance | actives 1.4% (n = 360,000) | Ca2+ swelling absorbance, 30 min | inhibition, % at 10 µM;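 active = inhibition of 50% or more, scaled per plate between neutral and stimulator controls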;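 also: 0% = DMSO wells given calcium and 100% = 1 mM EGTA wells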
# DAGLB inhibitor: DAGLB lipase inhibitors, primary screen, biochemical, fluorescence, HTS | Diacylglycerol lipase-beta (Homo sapiens), Q8NCG7 | HEK293T DAGLB membrane lysate, EnzChek fluorogenic substrate | inhibition, % at 5.17 µM | actives 0.059% (n = 340,000) | AID 504411, 2011; in the data active = inhibition above about 34%;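 also: 0% = enzyme with vehicle and 100% = wells lacking enzyme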
# GPR7 antagonist: GPR7 receptor antagonists, primary screen, cell-based, fluorescence, single concentration | actives 1.1% (n = 290,000) | Neuropeptides B/W receptor type 1 (Homo sapiens), P48145 | AID 1861, 2009 | inhibition, % at 4.4 µM | GPR7-expressing cells, fluorescence antagonist assay; in the data active = inhibition above about 16%, passing the limit was not always enough;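 also: cells stimulated with the agonist NPW; 0% = agonist with vehicle and 100% = vehicle without agonist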
# Target sequence (P48145 whole entry, looked up): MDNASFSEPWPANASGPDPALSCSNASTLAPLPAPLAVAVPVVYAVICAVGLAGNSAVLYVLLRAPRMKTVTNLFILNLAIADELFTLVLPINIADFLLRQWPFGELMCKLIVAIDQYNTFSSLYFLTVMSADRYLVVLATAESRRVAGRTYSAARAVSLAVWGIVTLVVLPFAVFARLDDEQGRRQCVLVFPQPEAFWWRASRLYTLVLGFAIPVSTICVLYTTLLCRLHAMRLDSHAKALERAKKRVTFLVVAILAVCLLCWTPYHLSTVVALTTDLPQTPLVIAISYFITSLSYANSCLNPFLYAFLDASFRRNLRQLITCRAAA
# TAAR1 antag: human TAAR1 antagonists, primary screen, Fluo-8 calcium fluorescence, CHO RD-HGA16 cells | Trace amine-associated receptor 1 (Homo sapiens), Q96RJ0 | antagonist | inhibition, % at 3 µM | actives 1.5% (n = 360,000);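 active = inhibition above a per-plate cutoff, the mean inhibition of test compounds on that plate plus 3 SD, cut at about 49% in these data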;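 also: 0% = DMSO plus EC80 beta-PEA response and 100% = DMSO alone without agonist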
#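 Test system: RD-HGA16 CHO cells with stable hTAAR1 and Gα16 / Probe or stimulus: EC80 β-phenethylamine stimulus / Times: seeding 17-24 h prior, 75-min 37 °C, 30-min RT dye loading / Detection: Fluo-8 calcium-sensitive fluorescence / Read-out basis: % inhibition scaled between DMSO and EC80 PEA controls / Repeats: singlicate, one well per test compound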
# GPR7 antag cf: GPR7 receptor antagonists, confirmation, cell-based, fluorescence, single concentration | actives 52% (n = 2,400) | GPR7-expressing cells, calcium fluorescence antagonist mode | shares compounds with GPR7 antagonist | inhibition, % at 4.4 µM; in the data active = inhibition above about 24%;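 also: stimulated with the GPR7 agonist NPW; 0% = agonist plus vehicle and 100% = vehicle alone without agonist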
# MCHR1 antag: MCHR1 antagonists in cells, counter-screen for GPR7 antagonist project, cell-based, fluorescence, human; shares compounds with GPR7 antagonist; MCHR1-expressing cells, fluorescence antagonist assay; inhibition, % at 4.4 µM; actives 62% (n = 2,400); in the data active = inhibition above about 22%;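 also: 0% = vehicle with agonist and 100% = vehicle without agonist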
# * hit, by the source's call; x = no result shown. Hits are enriched below; roughly 4% of the tested compounds scored in any of these assays.
SMILES,TAAR1 ag,MPTP block,DAGLB inhibitor,GPR7 antagonist,TAAR1 antag,GPR7 antag cf,MCHR1 antag
Cn1cc(C(c2ccccn2)c2cn(C)c3ccccc23)c2ccccc21,41.1*,6.2,0.5,25.8*,-11.0,40.8*,45.0*
O=C(COC(=O)CCC(=O)c1ccc(F)cc1)NCCc1ccccc1,2.8,-0.8,-4.0,x,-6.3,x,x
CC(=O)c1ccc(N2CCN(CC(O)COC(c3ccccc3)c3ccccc3)CC2)cc1 (centres undefined),6.5,0.9,-2.8,27.2*,10.8,35.0*,34.4*
O=C1NC(=O)C2(CCOc3ccc(F)cc32)N1 (centres undefined),0.3,x,x,x,0.1,x,x
COc1cccc(NC(=O)c2cnsn2)c1,x,0.5,-3.8,24.7*,x,5.0,3.2
Cc1ccc(OCC(=O)Nc2ccc3c(c2)C(=O)NC3=O)c(C)c1,-1.5,0.4,0.0,20.5,10.1,x,x
CC(=NCc1ccccc1)C1=C(O)COC1=O,0.5,0.7,-8.8,-0.9,-2.1,x,x
Cc1cc(NS(=O)(=O)c2ccc(NC(=O)c3c(F)c(F)c(F)c(F)c3F)cc2)nc(C)n1,0.4,0.5,-1.1,-1.8,-0.2,x,x
O=C1c2ccccc2-c2onc3ccc(N4CCCC4)c1c23,35.2,3.5,-46.6,-5.3,40.0,x,x
COc1cc(/C=C2/C(=N)N3C(SC)=NSC3=NC2=O)ccc1OC(=O)c1ccco1,-1.1,1.3,11.2,-7.1,-3.5,x,x
Cc1cccc(C)c1OCC(=O)Nc1ccc2c(c1)C(=O)NC2=O,3.6,-0.4,-1.1,32.5*,-9.4,27.2*,28.8*
CCOC(=O)C(Cc1ccc(NC(=O)/C(=C/c2ccccc2)NC(=O)c2ccccc2)cc1)N1C(=O)c2ccccc2C1=O (centres undefined),6.7,-0.1,3.4,-8.7,13.2,x,x
CC(C)CC(NC(=O)C1CCC(C)CC1)C(=O)Nc1cccnc1 (centres undefined),4.3,0.0,0.3,28.2*,11.0,-13.1,33.8*
CCOC(=O)c1c(C)n(-c2ccc(F)cc2)c2ccc(O)cc12,x,1.5,-2.1,72.1*,x,-4.1,-13.7
O/N=C/c1ccccc1OCc1ccccc1Cl,14.0,0.2,-3.9,2.6,8.3,x,x
Cc1ccc(N2C(=O)C3C4C=CC(CNC(=S)Nc5ccc(Cl)cc5)(O4)C3C2=O)cc1 (centres undefined),13.6,2.9,1.1,21.0*,14.8,29.3*,19.1
CN(C)S(=O)(=O)N1CCC(Oc2ccc(C(=O)NC3Cc4ccccc4C3)cc2)CC1,14.7,-1.5,0.2,50.9*,58.1*,65.8*,74.6*
O=C(NCCc1ccccc1)c1ccccc1Cl,1.5,-0.7,1.8,-2.1,-23.4,x,x
COc1cc(C(=O)NCc2nnc(SCC(=O)N3CCc4ccccc43)o2)cc(OC)c1OC,9.7,-1.3,0.2,29.7*,1.9,0.0,-15.3
CC(C)(C)OC(=O)N(Cc1ccccc1)Cc1ccc(OCc2cccc(NC(=O)C3CC3)c2)cc1,2.0,1.0,-14.3,x,52.6*,x,x
CCOC(=O)c1c(NC(=O)C2COc3ccccc3O2)sc(C(C)=O)c1C (centres undefined),-1.1,6.8,-5.1,0.2,-26.4,x,x
CSc1ccc(NC(=O)NCCCN2CCC(Cc3ccccc3)CC2)cc1,29.2,1.5,2.3,29.0*,27.5,26.2*,32.9*
COC(=O)[C@@H](Cc1c[nH]c2ccccc12)NC(=O)CCC(=O)c1ccc(Br)cc1,4.8,0.5,0.6,x,2.7,x,13.6
Cc1c(Cl)cccc1NC(=S)N(Cc1cccs1)C1CCCC1,-2.5,3.5,-2.2,23.2*,3.3,-2.1,26.8*
COc1ccc(-c2nnc(SC(C)C(=O)NCc3ccc4c(c3)OCO4)n2Cc2ccco2)cc1 (centres undefined),18.5,2.1,0.6,48.0*,9.8,38.8*,23.5*
SMILES,TAAR1 ag,MPTP block,DAGLB inhibitor,GPR7 antagonist,TAAR1 antag,GPR7 antag cf,MCHR1 antag
Cc1cc(N2CCN(CC(C)(C)O)C[C@H]2C)ccc1N1CCN(CC(C)(C)O)[C@@H](C)C1,1.0,x,x,x,-10.9,x,x
OC(C#CCCN1CCCCC1)(c1ccccc1)c1ccccc1,2.2,-1.5,x,21.6*,-5.8,-8.2,6.3
CCCC(=O)Nc1ccc2c(c1)Cc1ccccc1-2,-0.1,2.1,-5.3,25.2*,-3.0,14.2,23.9*
COc1ccc(NC(=O)C(C)Oc2ccc(/C(C)=N\O)cc2)cc1 (centres undefined),54.8*,0.4,-2.6,41.9*,5.6,43.4*,34.1*
O=C(Nc1nc2c(F)cccc2s1)C1CC1,1.7,-3.3,-0.4,28.6*,-12.2,-3.7,12.1
COCCCNC(=S)N1CCC(NC(=O)Nc2ccc(C)cc2)CC1,6.7,-1.0,-1.9,21.4*,8.0,0.0,0.6
O=C(NCCc1ccccc1Cl)[C@@H]1CCCN1C(=O)[C@@H](NS(=O)(=O)c1ccc(F)cc1F)C1CCCCC1,26.9,x,x,x,43.4,x,x
CC(C)CCNC(=O)C(c1ccco1)N(Cc1cccs1)C(=O)Cn1nnc2ccccc21 (centres undefined),5.7,0.1,2.2,33.1*,13.9,10.8,9.8
O=c1oc2ccccc2c(NCc2ccccc2)c1[N+](=O)[O-],3.6,4.1,-0.4,7.2,16.3,x,x
Cc1ccc(S(=O)(=O)N(Cc2ccc(F)cc2)Cc2ccco2)cc1,10.6,-1.8,-12.1,32.1*,43.9,30.3*,58.0*
COC(=O)[C@]12C[C@H](CC(=O)NCc3cccs3)C(=O)N(CCc3ccc(OC)c(OC)c3)C1=C[C@H](C(C)(C)C)O[C@@H]2C,0.4,x,x,x,-18.4,x,x
CC(C)C(OC(=O)c1cccs1)C(=O)NCc1cccs1 (centres undefined),0.7,-0.4,-2.8,36.5*,1.6,-3.5,2.8
CCC(C)(C)n1nnnc1C(c1cc(OC)ccc1OC)N1CCN(Cc2ccccc2)CC1 (centres undefined),8.2,0.2,-2.6,26.9*,3.0,31.3*,42.5*
Clc1ccc(-c2ccnc3nc(N4CCOCC4)nn23)c(Cl)c1,3.0,-0.4,-2.5,x,-24.2,x,x
COc1ccc(NC(=O)Nc2nnc(CC(=O)Nc3ccccc3)s2)cc1,13.8,0.9,0.4,-3.7,-7.9,x,x
O=C(C(=O)N1CCN(C(=O)c2cccs2)CC1)c1cccc(C(F)(F)F)c1,1.1,x,x,x,-16.4,x,x
Cc1ccc(C(=O)Nc2nc(C(N)C(C)C)cs2)cc1 (centres undefined),1.5,2.6,x,x,2.1,x,x

# Screening data (PubChem)
